pIC50: −log10 of the molar value. The source made the active and inactive calls. The rule behind the calls is not given here.
What was measured:
HGC-27 [1] = assay: Anticancer activity against human HGC-27 cells assessed as inhibition of cell proliferation after 48 hrs by MTT assay; assay type: functional, cell-based
Procedure, shortened: (§1)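 MTT assay with 48 h compound exposure. MTT solution was then added and incubated 4 h at 37 °C, the supernatant discarded and formazan dissolved in DMSO, with absorbance read at 490 nm. IC50 values were calculated from three independent experiments, reported as mean SD.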

SGC-7901 [2] = assay: Anticancer activity against human SGC-7901 cells assessed as inhibition of cell proliferation after 48 hrs by MTT assay; assay type: functional, cell-based; procedure, shortened: as §1
[3] = Selectivity index, ratio of IC50 for human GES1 cells to IC50 for human MGC-803 cells assessed as inhibition of cell proliferation after 48 hrs by MTT assay
Procedure, shortened: (§2)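 Fold selectivity is the IC50 in GES-1 normal gastric epithelial cells divided by the IC50 in the gastric cancer line (HGC-27, MGC-803 or SGC-7901). Both IC50s come from 48 h exposure, MTT (4 h, 37 °C), DMSO solubilisation and 490 nm absorbance, with three independent experiments.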

[4] = Selectivity index, ratio of IC50 for human GES1 cells to IC50 for human HGC-27 cells assessed as inhibition of cell proliferation after 48 hrs by MTT assay; procedure, shortened: as §2
[5] = Selectivity index, ratio of IC50 for human GES1 cells to IC50 for human SGC-7901 cells assessed as inhibition of cell proliferation after 48 hrs by MTT assay; procedure, shortened: as §2
HGC-27 [6] = assay: Cell cycle arrest in human HGC-27 cells assessed as accumulation at G2/M phase at 0.5 to 1.5 umol/L after 48 hrs by RNase/propidium iodide staining based flow cytometry; assay type: functional; conditions: dose micromol/L 0.5-1.5, time 48.0 hrs
Procedure, shortened: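 MGC-803, SGC-7901 and HGC-27 cells were seeded in 6-well plates and treated 48 h with compound or DMSO. Cells were then harvested and fixed in 70% cold ethanol at 4 °C for 8 h, and cell-cycle phase distribution was quantified by flow cytometry.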

SGC-7901 [7] = assay: Cell cycle arrest at M phase in human SGC-7901 cells assessed as upregulation of p-Histone-3 level at 0.5 to 1.5 umol/L after 48 hrs by Western blot analysis; assay type: functional, cell-based; conditions: dose micromol/L 0.5-1.5, time 48.0 hrs
Procedure, shortened: (§3)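 Western blot. Cells were treated with compound concentrations or DMSO for 48 h, then lysed, and lysates were denatured, run on SDS-PAGE and transferred to nitrocellulose. After blocking in 5% skimmed milk, membranes were incubated with primary antibodies at 4 °C for 8 h, then secondary antibodies, with ECL detection.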

MGC-803 [8] = assay: Inhibition of Ras/Raf/MEK/ERK signalling pathway in human MGC-803 cells assessed as downregulation of FoxO3a expression at 0.5 to 1.5 umol/L after 48 hrs by Western blot analysis; assay type: cell-based; conditions: dose micromol/L 0.5-1.5, time 48.0 hrs
Procedure, shortened: (§4)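 Cells treated with graded concentrations or DMSO for 48 h, then harvested and lysed. Lysates denatured, resolved by SDS-PAGE and transferred to nitrocellulose. Membranes blocked with 5% skimmed milk and probed with primary antibodies at 4 °C for 8 h, then with secondary antibodies. Bands detected by ECL.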

MGC-803 [9] = assay: Inhibition of Ras/Raf/MEK/ERK signalling pathway in human MGC-803 cells assessed as downregulation of c-Myc expression at 0.5 to 1.5 umol/L after 48 hrs by Western blot analysis; assay type: cell-based; conditions: dose micromol/L 0.5-1.5, time 48.0 hrs; procedure, shortened: as §4
HGC-27 [10] = assay: Inhibition of Ras/Raf/MEK/ERK signalling pathway in human HGC-27 cells assessed as downregulation of c-Myc expression at 0.5 to 1.5 umol/L after 48 hrs by Western blot analysis; assay type: cell-based; conditions: dose micromol/L 0.5-1.5, time 48.0 hrs; procedure, shortened: as §4
SGC-7901 [11] = assay: Inhibition of Ras/Raf/MEK/ERK signalling pathway in human SGC-7901 cells assessed as downregulation of c-Myc expression at 0.5 to 1.5 umol/L after 48 hrs by Western blot analysis; assay type: cell-based; conditions: dose micromol/L 0.5-1.5, time 48.0 hrs; procedure, shortened: as §4
MGC-803 [12] = assay: Inhibition of Akt/mTOR signalling pathway in human MGC-803 cells assessed as decrease in mTOR phosphorylation at Ser2448 residue at 0.5 to 1.5 umol/L after 48 hrs by Western blot analysis; assay type: cell-based; conditions: dose micromol/L 0.5-1.5, time 48.0 hrs; procedure, shortened: as §4
MGC-803 [13] = assay: Anticancer activity against human MGC-803 cells assessed as cell growth at 0.5 to 1.5 umol/L after 48 hrs by MTT assay relative to control; assay type: functional; conditions: dose micromol/L 0.5-1.5
MGC-803 [14] = assay: Induction of apoptosis in human MGC-803 cells assessed as increase in nucleus concentration at 0.5 to 1.5 umol/L after 48 hrs by imaging analysis; assay type: functional, cell-based; conditions: dose micromol/L 0.5-1.5, time 48.0 hrs
HGC-27 [15] = assay: Induction of apoptosis in human HGC-27 cells assessed as increase in nucleus concentration at 0.5 to 1.5 umol/L after 48 hrs by imaging analysis; assay type: functional, cell-based; conditions: dose micromol/L 0.5-1.5, time 48.0 hrs
SGC-7901 [16] = assay: Induction of apoptosis in human SGC-7901 cells assessed as increase in nucleus concentration at 0.5 to 1.5 umol/L after 48 hrs by imaging analysis; assay type: functional, cell-based; conditions: dose micromol/L 0.5-1.5, time 48.0 hrs
MGC-803 [17] = assay: Induction of apoptosis in human MGC-803 cells assessed as cleavage of PARP at 0.5 to 1.5 umol/L after 48 hrs Western blot analysis; assay type: functional, cell-based; conditions: dose micromol/L 0.5-1.5, time 48.0 hrs; procedure, shortened: as §3
MGC-803 [18] = assay: Induction of apoptosis in human MGC-803 cells assessed as downregulation of Mcl-1 level at 0.5 to 1.5 umol/L after 48 hrs Western blot analysis; assay type: functional, cell-based; conditions: dose micromol/L 0.5-1.5, time 48.0 hrs; procedure, shortened: as §3
HGC-27 [19] = assay: Induction of apoptosis in human HGC-27 cells assessed as cleavage of PARP at 0.5 to 1.5 umol/L after 48 hrs Western blot analysis; assay type: functional, cell-based; conditions: dose micromol/L 0.5-1.5, time 48.0 hrs; procedure, shortened: as §3
HGC-27 [20] = assay: Induction of apoptosis in human HGC-27 cells assessed as upregulation of NOXA level at 0.5 to 1.5 umol/L after 48 hrs Western blot analysis; assay type: functional, cell-based; conditions: dose micromol/L 0.5-1.5, time 48.0 hrs; procedure, shortened: as §3
HGC-27 [21] = assay: Induction of apoptosis in human HGC-27 cells assessed as downregulation of Bcl-2 level at 0.5 to 1.5 umol/L after 48 hrs Western blot analysis; assay type: functional, cell-based; conditions: dose micromol/L 0.5-1.5, time 48.0 hrs; procedure, shortened: as §3
HGC-27 [22] = assay: Induction of apoptosis in human HGC-27 cells assessed as downregulation of XIAP level at 0.5 to 1.5 umol/L after 48 hrs Western blot analysis; assay type: functional, cell-based; conditions: dose micromol/L 0.5-1.5, time 48.0 hrs; procedure, shortened: as §3
SGC-7901 [23] = assay: Induction of apoptosis in human SGC-7901 cells assessed as cleavage of PARP at 0.5 to 1.5 umol/L after 48 hrs Western blot analysis; assay type: functional, cell-based; conditions: dose micromol/L 0.5-1.5, time 48.0 hrs; procedure, shortened: as §3
SGC-7901 [24] = assay: Induction of apoptosis in human SGC-7901 cells assessed as upregulation of NOXA level at 0.5 to 1.5 umol/L after 48 hrs Western blot analysis; assay type: functional, cell-based; conditions: dose micromol/L 0.5-1.5, time 48.0 hrs; procedure, shortened: as §3
MGC-803 [25] = assay: Inhibition of colony formation in human MGC-803 cells at 0.5 to 1.5 umol/L after 7 days by crystal violet staining based assay; assay type: functional, cell-based; conditions: dose micromol/L 0.5-1.5, time 7.0 day
Procedure, shortened: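 5000 cells per well seeded and held 24 h at 37 °C, 5% CO2, then exposed to graded concentrations (0.5, 1, 1.5 µmol/L). After 7 days the medium was removed and wells were washed twice with PBS. Colonies fixed in 4% paraformaldehyde and stained with 0.1% crystal violet.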

SGC-7901 [26] = assay: Anticancer activity against human SGC-7901 cells assessed as cell growth at 0.5 to 1.5 umol/L after 48 hrs by MTT assay relative to control; assay type: functional; conditions: dose micromol/L 0.5-1.5
HGC-27 [27] = assay: Inhibition of Ras/Raf/MEK/ERK signalling pathway in human HGC-27 cells assessed as effect on RAS level at 0.5 to 1.5 umol/L after 48 hrs by Western blot analysis; assay type: cell-based; conditions: dose micromol/L 0.5-1.5, time 48.0 hrs; procedure, shortened: as §4

pIC50 (SGC-7901 [2]; SGC-7901, 48 h): 5.64
Structure (SMILES): COc1cc(N(Cc2nc3ccccc3[nH]2)S(=O)(=O)c2ccc(C)cc2)cc(OC)c1OC
Activity (HGC-27 [1]): Dose-dependent effect | pIC50 (HGC-27 [1]; HGC-27, 48 h): 5.79 | Activity (SGC-7901 [2]): Dose-dependent effect | Ratio IC50 [3]: 14.9 | Ratio IC50 [4]: 9.4 | Ratio IC50 [5]: 6.6 | Activity (HGC-27 [6]): Active | Activity (SGC-7901 [7]): Active | inhibition (MGC-803 [8]): Active | inhibition (MGC-803 [9]): Active | inhibition (HGC-27 [10]): Active | inhibition (SGC-7901 [11]): Active | inhibition (MGC-803 [12]): Active | fold change (FC) (MGC-803 [13]): <2 | Activity (MGC-803 [14]): Active | Activity (HGC-27 [15]): Active | Activity (SGC-7901 [16]): Active | Activity (MGC-803 [17]): Active | Activity (MGC-803 [18]): Active | Activity (HGC-27 [19]): Active | Activity (HGC-27 [20]): Active | Activity (HGC-27 [21]): Active | Activity (HGC-27 [22]): Active | Activity (SGC-7901 [23]): Active | Activity (SGC-7901 [24]): Active | inhibition (MGC-803 [25]): Active | fold change (FC) (SGC-7901 [26]): <2 | inhibition (HGC-27 [27]): inactive

From ChEMBL document CHEMBL4665669, “Novel tertiary sulfonamide derivatives containing benzimidazole moiety as potent anti-gastric cancer agents: Design, synthesis and SAR studies” (Eur J Med Chem, 2019)
